# Assay results as given in ChEMBL document CHEMBL1134356, “Correlation of anti-HIV activity with anion spacing in a series of cosalane analogues with extended polycarboxylate pharmacophores” (J Med Chem, 2001).
# How the values were obtained:
# [1] = tested on: MT4; assay: 50% cell death in uninfected MT-4 cells was determined using MTS cytoprotection assay; format: functional; conditions: Homo sapiens, in the assay text read “MTT cytoprotection assay” for “MTS cytoprotection assay”
# Outline: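 MT-4 cells at 6 × 10^5 cells/mL, infected with HIV-1 IIIB or HIV-2 ROD at 100–300 CCID50, or mock-infected. Serial 5-fold compound dilutions, triplicate wells. After 5 days, viability read by MTT reduction at 540 and 690 nm, median OD of three wells. CC50 is 50% drop in OD540 of mock-infected cells; EC50 is 50% protection from viral cytopathic effect.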
# [2] = In vitro inhibition of cytopathic effect was determined against HIV-1 RF in CEM-SS cells using MTS cytoprotection assay; format: functional, cell-based
# Outline: (§1)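 CEM-SS cells from exponential culture, 5 × 10^3 per well, mixed with pretitered HIV-1 RF and serially diluted compound. Incubated 6 days at 37 °C, 5% CO2. MTS added, colour developed overnight at 37 °C, read at 490 nm, expressed as percent of uninfected drug-free control. EC50 is 50% protection from cytopathic effect; CC50 is 50% death of uninfected cells. Triplicates on each of two sister plates, plate values averaged.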
# [3] = tested on: CEM-SS; assay: 50% cell death in uninfected CEM-SS cells was determined using MTS cytoprotection assay; format: functional; conditions: Homo sapiens; outline: as §1
# [4] = tested on: MT4; assay: In vitro inhibition of cytopathic effect was determined against HIV-1 IIIB in MT-4 cells using MTT cytoprotection assay; conditions: Homo sapiens
# [5] = as above; conditions: MT4
Compound,CC50 [1] [µM],EC50 [2] [µM],CC50 [3] [µM],EC50 [4] [µM],EC50 [5] [µM]
CC(C)CCCC(C)[C@H]1CC[C@H]2[C@@H]3CCC4C[C@@H](CCC=C(c5cc(Cl)c(O)c(C(=O)NCC(=O)O)c5)c5cc(Cl)c(O)c(C(=O)NCC(=O)O)c5)CC[C@]4(C)[C@H]3CC[C@]12C (some centres undefined),> 125,3.4,> 200,57.6,–
CC(C)CCCC(C)[C@H]1CC[C@H]2[C@@H]3CCC4C[C@@H](CCC=C(c5cc(Cl)c(O)c(C(=O)NCC(=O)OC(C)(C)C)c5)c5cc(Cl)c(O)c(C(=O)NCC(=O)OC(C)(C)C)c5)CC[C@]4(C)[C@H]3CC[C@]12C (some centres undefined),> 125,–,> 125,–,> 125
CC(C)CCCC(C)[C@H]1CC[C@H]2[C@@H]3CCC4C[C@@H](CCC=C(c5cc(Cl)c(O)c(C(=O)NCCC(=O)O)c5)c5cc(Cl)c(O)c(C(=O)NCCC(=O)O)c5)CC[C@]4(C)[C@H]3CC[C@]12C (some centres undefined),> 125,–,> 200,–,73.8
CC(C)CCCC(C)[C@H]1CC[C@H]2[C@@H]3CCC4C[C@@H](CCCC(c5cc(Cl)c(O)c(C(=O)NCC(=O)O)c5)c5cc(Cl)c(O)c(C(=O)NCC(=O)O)c5)CC[C@]4(C)[C@H]3CC[C@]12C (some centres undefined),> 125,–,> 200,–,39.4
CC(C)CCCC(C)[C@H]1CC[C@H]2[C@@H]3CCC4C[C@@H](CCC=C(c5cc(Cl)c(O)c(C(=O)N[C@@H](CC(C)C)C(=O)O)c5)c5cc(Cl)c(O)c(C(=O)N[C@@H](CC(C)C)C(=O)O)c5)CC[C@]4(C)[C@H]3CC[C@]12C (some centres undefined),> 125,40,> 200,–,63.4
COc1c(Cl)cc(Cc2cc(C(=CCC[C@H]3CC[C@@]4(C)C(CC[C@H]5[C@@H]6CC[C@H](C(C)CCCC(C)C)[C@@]6(C)CC[C@@H]54)C3)c3cc(Cc4cc(Cl)c(OC)c(C(=O)O)c4)c(OC)c(C(=O)O)c3)cc(C(=O)O)c2OC)cc1C(=O)O (some centres undefined),41,2.9,50,–,12.5
CC(C)CCCC(C)[C@H]1CC[C@H]2[C@@H]3CCC4C[C@@H](CCC=C(c5cc(Cl)c(O)c(C(=O)N[C@@H](CC(=O)O)C(=O)O)c5)c5cc(Cl)c(O)c(C(=O)N[C@@H](CC(=O)O)C(=O)O)c5)CC[C@]4(C)[C@H]3CC[C@]12C (some centres undefined),> 125,–,90,–,–
CC(C)CCCC(C)[C@H]1CC[C@H]2[C@@H]3CCC4C[C@@H](CCC=C(c5cc(Cl)c(OCc6ccc(CC(=O)O)cc6)c(C(=O)O)c5)c5cc(Cl)c(OCc6ccc(CC(=O)O)cc6)c(C(=O)O)c5)CC[C@]4(C)[C@H]3CC[C@]12C (some centres undefined),–,1.8,–,–,4.1
CC(C)CCCC(C)[C@H]1CC[C@H]2[C@@H]3CCC4C[C@@H](CCC=C(c5cc(Cl)c(O)c(C(=O)N[C@@H](Cc6ccccc6)C(=O)O)c5)c5cc(Cl)c(O)c(C(=O)N[C@@H](Cc6ccccc6)C(=O)O)c5)CC[C@]4(C)[C@H]3CC[C@]12C (some centres undefined),62,> 200,> 200,–,> 62
CC(C)CCCC(C)[C@H]1CC[C@H]2[C@@H]3CCC4C[C@@H](CCC=C(c5cc(Cl)c(OCc6ccc(-c7cccc(C(=O)O)c7)cc6)c(C(=O)O)c5)c5cc(Cl)c(OCc6ccc(-c7cccc(C(=O)O)c7)cc6)c(C(=O)O)c5)CC[C@]4(C)[C@H]3CC[C@]12C (some centres undefined),79,6.1,–,–,12
CC(C)CCCC(C)[C@H]1CC[C@H]2[C@@H]3CCC4C[C@@H](CCC=C(c5cc(Cl)c(O)c(C(=O)O)c5)c5cc(Cl)c(O)c(C(=O)O)c5)CC[C@]4(C)[C@H]3CC[C@]12C (some centres undefined),> 125,5.1,–,–,3
COc1ccc(C(=O)Nc2cc(C(=CCC[C@H]3CC[C@@]4(C)C(CC[C@H]5[C@@H]6CC[C@H](C(C)CCCC(C)C)[C@@]6(C)CC[C@@H]54)C3)c3cc(NC(=O)c4ccc(OC)c(C(=O)O)c4)c(OC)c(C(=O)O)c3)cc(C(=O)O)c2OC)cc1C(=O)O (some centres undefined),81,28.6,47,–,8.4
CC(C)CCCC(C)[C@H]1CC[C@H]2[C@@H]3CCC4C[C@@H](CCC=C(c5cc(Cl)c(OCc6ccc(C(=O)O)cc6)c(C(=O)O)c5)c5cc(Cl)c(OCc6ccc(C(=O)O)cc6)c(C(=O)O)c5)CC[C@]4(C)[C@H]3CC[C@]12C (some centres undefined),89,0.5,–,–,–
CC(C)CCCC(C)[C@H]1CC[C@H]2[C@@H]3CCC4C[C@@H](CCCC(c5cc(Cl)c(O)c(C(=O)N[C@@H](CCC(=O)O)C(=O)O)c5)c5cc(Cl)c(O)c(C(=O)N[C@@H](CCC(=O)O)C(=O)O)c5)CC[C@]4(C)[C@H]3CC[C@]12C (some centres undefined),> 125,–,34,–,10.3
CC(C)CCCC(C)[C@H]1CC[C@H]2[C@@H]3CCC4C[C@@H](CCC=C(c5cc(Cl)c(OCc6cccc(C(=O)O)c6)c(C(=O)O)c5)c5cc(Cl)c(OCc6cccc(C(=O)O)c6)c(C(=O)O)c5)CC[C@]4(C)[C@H]3CC[C@]12C (some centres undefined),76,–,–,–,–
CC(C)CCCC(C)[C@H]1CC[C@H]2[C@@H]3CCC4C[C@@H](CCC=C(c5cc(Cl)c(O)c(C(=O)N[C@@H](CCC(=O)O)C(=O)O)c5)c5cc(Cl)c(O)c(C(=O)N[C@@H](CCC(=O)O)C(=O)O)c5)CC[C@]4(C)[C@H]3CC[C@]12C (some centres undefined),> 125,–,82,–,8.9
CC(C)CCCC(C)[C@H]1CC[C@H]2[C@@H]3CCC4C[C@@H](CCC=C(c5cc(Cl)c(OCc6ccccc6C(=O)O)c(C(=O)O)c5)c5cc(Cl)c(OCc6ccccc6C(=O)O)c(C(=O)O)c5)CC[C@]4(C)[C@H]3CC[C@]12C (some centres undefined),–,39.8,–,–,> 37
CC(C)CCCC(C)[C@H]1CC[C@H]2[C@@H]3CCC4C[C@@H](CCCC(c5cc(Cl)c(OCc6ccc(C(=O)O)cc6)c(C(=O)O)c5)c5cc(Cl)c(OCc6ccc(C(=O)O)cc6)c(C(=O)O)c5)CC[C@]4(C)[C@H]3CC[C@]12C (some centres undefined),> 125,4.8,> 200,–,5.1
CC(C)CCCC(C)[C@H]1CC[C@H]2[C@@H]3CCC4C[C@@H](CCC=C(c5cc(Cl)c(OCc6ccc(-c7ccc(C(=O)O)cc7)cc6)c(C(=O)O)c5)c5cc(Cl)c(OCc6ccc(-c7ccc(C(=O)O)cc7)cc6)c(C(=O)O)c5)CC[C@]4(C)[C@H]3CC[C@]12C (some centres undefined),100,> 100,–,–,> 100
CC(C)CCCC(C)[C@H]1CC[C@H]2[C@@H]3CCC4C[C@@H](CCC=C(c5cc(Cl)c(OCc6ccc(-c7ccccc7C(=O)O)cc6)c(C(=O)O)c5)c5cc(Cl)c(OCc6ccc(-c7ccccc7C(=O)O)cc6)c(C(=O)O)c5)CC[C@]4(C)[C@H]3CC[C@]12C (some centres undefined),–,5.2,–,–,10.1
